Source: ChEMBL document CHEMBL5038571, “Design and Synthesis of EZH2-Based PROTACs to Degrade the PRC2 Complex for Targeting the Noncatalytic Activity of EZH2” (J Med Chem, 2021)
Calls of active or inactive are those of the source. The calls are words filed in the database; no cut-off is given here.

Legend:
[1] = biological target: Histone-lysine N-methyltransferase EZH2 (Homo sapiens, UniProt Q15910); assay type: cell-based, Sf9
[2] = biological target: T1, Protein cereblon/Histone-lysine N-methyltransferase EZH2 (Homo sapiens) (UniProt Q15910+Q96SW2); assay: PROTAC activity at CRBN E3 ligase/EZH2 in PRC2 complex in human WSUDLCL2 cells assessed as reduction in H3K27me3 level at 1 uM incubated for 48 hrs by Western blot analysis; assay type: cell-based
Outline: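 WSU-DLCL-2 cells treated 48 h (1 μM for the single-concentration screen), lysed; SDS-PAGE, nitrocellulose transfer, 5% milk block, primary antibody 4 °C overnight, chemiluminescence. Bands quantified by densitometry, normalized to GAPDH, expressed relative to DMSO-treated cells; mean ± SD of three independent experiments, t-test.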

[3] = biological target: T1, Protein cereblon/Histone-lysine N-methyltransferase EZH2 (Homo sapiens); assay: PROTAC activity at CRBN E3 ligase/EZH2 in PRC2 complex in human WSUDLCL2 cells assessed as reduction in EZH2 level at 2.5 uM measured after 48 hrs by Western blot analysis; assay type: cell-based
Outline: (§1)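 WSU-DLCL-2 cells exposed 48 h to PROTAC or control analogues at 2.5 μM, with thalidomide and EPZ6438 at 10 μM; PRC2 subunit levels then read by western blot.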

[4] = biological target: T1, Protein cereblon/Histone-lysine N-methyltransferase EZH2 (Homo sapiens); assay: PROTAC activity at CRBN E3 ligase/EZH2 in PRC2 complex in human WSUDLCL2 cells assessed as reduction in RbAp48 level at 2.5 uM measured after 48 hrs by Western blot analysis; assay type: cell-based
Outline: as §1

[5] = biological target: T1, Protein cereblon/Histone-lysine N-methyltransferase EZH2 (Homo sapiens); assay: PROTAC activity at CRBN E3 ligase/EZH2 in PRC2 complex in human WSUDLCL2 cells assessed as reduction in SUZ12 level at 2.5 uM measured after 48 hrs by Western blot analysis; assay type: cell-based
Outline: as §1

[6] = biological target: T1, Protein cereblon/Histone-lysine N-methyltransferase EZH2 (Homo sapiens); assay: PROTAC activity at CRBN E3 ligase/EZH2 in PRC2 complex in human WSUDLCL2 cells assessed as reduction in EED level at 2.5 uM measured after 48 hrs by Western blot analysis; assay type: cell-based
Outline: as §1

Chain of Histone-lysine N-methyltransferase EZH2 (Q15910 whole entry): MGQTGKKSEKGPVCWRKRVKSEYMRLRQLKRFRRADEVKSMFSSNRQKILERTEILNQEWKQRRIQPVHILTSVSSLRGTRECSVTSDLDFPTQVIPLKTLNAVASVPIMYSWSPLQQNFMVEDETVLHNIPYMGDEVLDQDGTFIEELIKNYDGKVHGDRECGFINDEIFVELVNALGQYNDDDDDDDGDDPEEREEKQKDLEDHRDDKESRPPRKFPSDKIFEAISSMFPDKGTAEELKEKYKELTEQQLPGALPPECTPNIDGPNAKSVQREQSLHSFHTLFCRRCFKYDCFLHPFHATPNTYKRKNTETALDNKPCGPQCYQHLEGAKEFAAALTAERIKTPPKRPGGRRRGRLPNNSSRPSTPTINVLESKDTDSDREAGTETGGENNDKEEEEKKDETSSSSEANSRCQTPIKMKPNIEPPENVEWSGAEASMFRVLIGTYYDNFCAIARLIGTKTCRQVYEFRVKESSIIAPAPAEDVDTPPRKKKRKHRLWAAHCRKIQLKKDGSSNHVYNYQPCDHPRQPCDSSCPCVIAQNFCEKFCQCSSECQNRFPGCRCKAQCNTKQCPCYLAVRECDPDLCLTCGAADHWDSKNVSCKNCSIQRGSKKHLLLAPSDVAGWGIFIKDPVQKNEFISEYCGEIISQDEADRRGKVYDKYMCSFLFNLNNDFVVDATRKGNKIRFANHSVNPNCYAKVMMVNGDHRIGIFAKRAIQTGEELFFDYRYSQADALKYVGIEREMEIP
T1 sequence (Q15910 whole entry, looked up): as the sequence (Q15910 whole entry) above
T1 sequence (Q96SW2 whole entry, looked up): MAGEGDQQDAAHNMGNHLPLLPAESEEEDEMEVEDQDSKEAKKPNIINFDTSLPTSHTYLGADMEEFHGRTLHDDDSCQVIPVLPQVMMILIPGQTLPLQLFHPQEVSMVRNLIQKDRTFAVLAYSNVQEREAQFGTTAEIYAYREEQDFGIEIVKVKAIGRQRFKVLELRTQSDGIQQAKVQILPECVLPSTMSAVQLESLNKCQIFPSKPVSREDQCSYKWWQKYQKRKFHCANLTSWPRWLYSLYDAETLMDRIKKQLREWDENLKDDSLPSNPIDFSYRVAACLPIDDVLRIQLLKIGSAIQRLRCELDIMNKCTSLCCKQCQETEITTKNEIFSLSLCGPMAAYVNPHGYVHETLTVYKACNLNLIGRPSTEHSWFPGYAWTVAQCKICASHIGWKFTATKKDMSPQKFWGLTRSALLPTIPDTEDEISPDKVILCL

| Compound | IC50 [1] [µM] | Activity [2] | other results |
| --- | --- | --- | --- |
| CC[C@H](C)n1cc(C)c2c(C(=O)NCc3c(C)cc(C)[nH]c3=O)cc(-c3ccc(N4CCN(CCCCCCCCCCCOc5cccc6c5C(=O)N(C5CCC(=O)NC5=O)C6=O)CC4)nc3)cc21 (stereo not given in full) | 0.165 | Active |  |
| CCN(c1cc(-c2ccc(CN3CCN(CCCCCCCCCCCCOc4cccc5c4C(=O)N(C4CCC(=O)NC4=O)C5=O)CC3)cc2)cc(C(=O)NCc2c(C)cc(C)[nH]c2=O)c1C)C1CCOCC1 (stereo not given) | 0.053 |  |  |
| CCN(c1cc(-c2ccc(CN3CCN(CCCCCCCOc4cccc5c4C(=O)N(C4CCC(=O)NC4=O)C5=O)CC3)cc2)cc(C(=O)NCc2c(C)cc(C)n(C)c2=O)c1C)C1CCOCC1 (stereo not given) | 0.0233 |  | Activity [3]: inactive; Activity [4]: inactive; Activity [5]: inactive; Activity [6]: inactive |
| CCN(c1cc(-c2ccc(CN3CCN(CCCCCCCCCOc4cccc5c4C(=O)N(C4CCC(=O)NC4=O)C5=O)CC3)cc2)cc(C(=O)NCc2c(C)cc(C)[nH]c2=O)c1C)C1CCOCC1 (stereo not given) | 0.015 | Active |  |
| CC[C@H](C)n1cc(C)c2c(C(=O)NCc3c(C)cc(C)[nH]c3=O)cc(-c3ccc(N4CCN(CCCCCCCCCCOc5cccc6c5C(=O)N(C5CCC(=O)NC5=O)C6=O)CC4)nc3)cc21 (stereo not given in full) | 0.144 | Active |  |
| CC[C@H](C)n1cc(C)c2c(C(=O)NCc3c(C)cc(C)[nH]c3=O)cc(-c3ccc(N4CCN(CCCCCCCCCOc5cccc6c5C(=O)N(C5CCC(=O)NC5=O)C6=O)CC4)nc3)cc21 (stereo not given in full) | 0.016 | Active |  |

These reach a lower IC50 [1]. Values come first.

| IC50 [1] [µM] | Activity [2] | Compound | other results |
| --- | --- | --- | --- |
| 0.0073 | Active | CC[C@H](C)n1cc(C)c2c(C(=O)NCc3c(C)cc(C)[nH]c3=O)cc(-c3ccc(N4CCN(CCCCCCCCOc5cccc6c5C(=O)N(C5CCC(=O)NC5=O)C6=O)CC4)nc3)cc21 (stereo not given in full) |  |
| 0.0055 |  | CC[C@H](C)n1cc(C)c2c(C(=O)NCc3c(C)cc(C)[nH]c3=O)cc(-c3ccc(N4CCN(CCCCOc5cccc6c5C(=O)N(C5CCC(=O)NC5=O)C6=O)CC4)nc3)cc21 (stereo not given in full) |  |
| 0.0039 |  | CCN(c1cc(-c2ccc(CN3CCN(CCCCCCOc4cccc5c4C(=O)N(C4CCC(=O)NC4=O)C5=O)CC3)cc2)cc(C(=O)NCc2c(C)cc(C)[nH]c2=O)c1C)C1CCOCC1 (stereo not given) |  |
| 0.0034 | Active | CCN(c1cc(-c2ccc(CN3CCN(CCCCCCCCOc4cccc5c4C(=O)N(C4CCC(=O)NC4=O)C5=O)CC3)cc2)cc(C(=O)NCc2c(C)cc(C)[nH]c2=O)c1C)C1CCOCC1 (stereo not given) |  |
